# Experimental data taken from ChEMBL document CHEMBL3120097, “HCV NS5A replication complex inhibitors. Part 4. Optimization for genotype 1a replicon inhibitory activity” (J Med Chem, 2014).
# Experiments:
# [1] = tested on: Bovine viral diarrhea virus 1; assay: Antiviral activity against BVDV infected in bovine MDBK cells after 72 hrs by luciferase reporter gene assay; type: functional, organism-based; conditions: Bovine viral diarrhea virus isolates and strains
# [2] = Cytotoxicity against bovine MDBK cells after 3 days by CellTitre-Blue assay; type: cell-based, Bos taurus; conditions: cattle
# Hepatitis C virus [3] = assay: Antiviral activity against HCV genotype 1b infected in human HuH7 cells after 72 hrs by FRET assay; type: functional, organism-based, Hepacivirus hominis; conditions: Huh-7, 72 h
# Outline: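 Replicon cells seeded 10K/well, attached overnight; compounds added with 0.5% v/v DMSO vehicle controls, typically 72 h. Alamar blue read first, then cells PBS-rinsed and lysed with reagent holding 150 mM NaCl and 20 μM final EDANS/DABCYL NS3 protease peptide; kinetic fluorescence 340/490 nm. EC₅₀ = concentration halving background-subtracted FRET signal versus DMSO wells.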
# Hepatitis C virus [4] = assay: Antiviral activity against HCV genotype 1a H77c infected in human HuH7 cells after 5 days by ELISA; type: functional, organism-based, Hepacivirus hominis; conditions: Huh-7, 120 h
# Outline: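 Genotype 1a (H77c) replicon cells, 1.5 × 10⁴/well in DMEM + 10% FBS, attached overnight at 37 °C; serially diluted compounds (in FBS-free DMEM) added, 5 days at 37 °C. Cells dried overnight at 37 °C to fix, Triton-permeabilized, casein-blocked; NS5A antiserum then HRP secondary, chemiluminescent read. Inhibition relative to untreated wells; background set with 500 nM NS3 inhibitor.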
# Hepatitis C virus [5] = assay: Antiviral activity against HCV genotype 1a H77c infected in human HuH7 cells after 3 days by luciferase reporter gene assay; type: functional, organism-based, Hepacivirus hominis; conditions: Huh-7, 72 h
# Outline: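 Titrated compounds in 384-well plates seeded with replicon cells, 2.4 × 10³/well in DMEM with 4% FCS, final DMSO 0.5% v/v; 3 days at 37 °C. Renilla luciferase read with EnduRen substrate at […] final after ≥1 h at 37 °C; EC₅₀ from four-parameter logistic fit.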
EC50 [1],EC50 (Hepatitis C virus [3]),EC50 (Hepatitis C virus [4]),SMILES,CC50 at 72 h [2],EC50 (Hepatitis C virus [5])
> 5 µM,1600 nM,> 10000 nM,O=C(Nc1ccc(/C=C/c2ccc(NC(=O)[C@@H]3CCCN3C(=O)c3cccc4ccccc34)cc2)cc1)[C@@H]1CCCN1C(=O)c1cccc2ccccc12,> 10 µM,–
4.7 µM,–,–,CCc1ccccc1C(=O)N1CCC[C@H]1C(=O)Nc1ccc(/C=C/c2ccc(NC(=O)[C@@H]3CCCN3C(=O)c3ccccc3CC)cc2)cc1,> 10 µM,–
6.4 µM,–,390 nM,O=C(Nc1ccc(/C=C/c2ccc(NC(=O)[C@@H]3CCCN3C(=O)c3nccc4ccccc34)cc2)cc1)[C@@H]1CCCN1C(=O)c1nccc2ccccc12,> 10 µM,–
> 5 µM,200 nM,590 nM,O=C(Nc1ccc(/C=C/c2ccc(NC(=O)[C@@H]3CCCN3C(=O)c3ccc4ccccc4n3)cc2)cc1)[C@@H]1CCCN1C(=O)c1ccc2ccccc2n1,> 10 µM,–
0.042 µM,140 nM,1400 nM,O=C(Nc1ccc(/C=C/c2ccc(NC(=O)[C@@H]3CCCN3C(=O)c3cncc4ccccc34)cc2)cc1)[C@@H]1CCCN1C(=O)c1cncc2ccccc12,> 10 µM,–
> 5 µM,2300 nM,910 nM,O=C(Nc1ccc(/C=C/c2ccc(NC(=O)[C@@H]3CCCN3C(=O)c3ncnc4ccccc34)cc2)cc1)[C@@H]1CCCN1C(=O)c1ncnc2ccccc12,> 10 µM,–
> 5 µM,30 nM,1000 nM,O=C(Nc1ccc(/C=C/c2ccc(NC(=O)[C@@H]3CCCN3C(=O)c3nncc4ccccc34)cc2)cc1)[C@@H]1CCCN1C(=O)c1nncc2ccccc12,> 10 µM,–
> 10 µM,23 nM,62 nM,O=C(Nc1ccc(/C=C/c2ccc(NC(=O)[C@@H]3CCCN3C(=O)c3nc(Cl)cc4ccccc34)cc2)cc1)[C@@H]1CCCN1C(=O)c1nc(Cl)cc2ccccc12,> 10 µM,–
> 10 µM,69 nM,282 nM,O=C(Nc1ccc(/C=C/c2ccc(NC(=O)[C@@H]3CCCN3C(=O)c3ncc(Cl)c4ccccc34)cc2)cc1)[C@@H]1CCCN1C(=O)c1ncc(Cl)c2ccccc12,> 10 µM,–
> 10 µM,139 nM,255 nM,O=C(Nc1ccc(/C=C/c2ccc(NC(=O)[C@@H]3CCCN3C(=O)c3nccc4c(Cl)cccc34)cc2)cc1)[C@@H]1CCCN1C(=O)c1nccc2c(Cl)cccc12,> 10 µM,–
2.1 µM,110 nM,761 nM,O=C(Nc1ccc(/C=C/c2ccc(NC(=O)[C@@H]3CCCN3C(=O)c3nccc4cc(Cl)ccc34)cc2)cc1)[C@@H]1CCCN1C(=O)c1nccc2cc(Cl)ccc12,> 10 µM,–
> 10 µM,36 nM,> 10000 nM,O=C(Nc1ccc(/C=C/c2ccc(NC(=O)[C@@H]3CCCN3C(=O)c3nccc4ccc(Cl)cc34)cc2)cc1)[C@@H]1CCCN1C(=O)c1nccc2ccc(Cl)cc12,> 10 µM,–
> 10 µM,27 nM,70 nM,O=C(Nc1ccc(/C=C/c2ccc(NC(=O)[C@@H]3CCCN3C(=O)c3nc(F)cc4ccccc34)cc2)cc1)[C@@H]1CCCN1C(=O)c1nc(F)cc2ccccc12,> 10 µM,–
7.9 µM,42 nM,236 nM,O=C(Nc1ccc(/C=C/c2ccc(NC(=O)[C@@H]3CCCN3C(=O)c3nccc4c(F)cccc34)cc2)cc1)[C@@H]1CCCN1C(=O)c1nccc2c(F)cccc12,> 10 µM,–
> 10 µM,6 nM,329 nM,Cc1cc2ccccc2c(C(=O)N2CCC[C@H]2C(=O)Nc2ccc(/C=C/c3ccc(NC(=O)[C@@H]4CCCN4C(=O)c4nc(C)cc5ccccc45)cc3)cc2)n1,> 10 µM,–
> 10 µM,< 5 nM,> 10000 nM,Cc1cccc2c(C(=O)N3CCC[C@H]3C(=O)Nc3ccc(/C=C/c4ccc(NC(=O)[C@@H]5CCCN5C(=O)c5nccc6c(C)cccc56)cc4)cc3)nccc12,> 10 µM,–
> 10 µM,32 nM,> 10000 nM,COc1cc2ccccc2c(C(=O)N2CCC[C@H]2C(=O)Nc2ccc(/C=C/c3ccc(NC(=O)[C@@H]4CCCN4C(=O)c4nc(OC)cc5ccccc45)cc3)cc2)n1,> 10 µM,–
> 10 µM,215 nM,175 nM,COc1cccc2c(C(=O)N3CCC[C@H]3C(=O)Nc3ccc(/C=C/c4ccc(NC(=O)[C@@H]5CCCN5C(=O)c5nccc6c(OC)cccc56)cc4)cc3)nccc12,> 10 µM,–
> 10 µM,240 nM,> 10000 nM,O=C(Nc1ccc(/C=C/c2ccc(NC(=O)[C@@H]3CCCN3C(=O)c3cc(Cl)cc4ccccc34)cc2)cc1)[C@@H]1CCCN1C(=O)c1cc(Cl)cc2ccccc12,> 10 µM,–
> 10 µM,18 nM,42 nM,O=C(Nc1ccc(/C=C/c2ccc(NC(=O)[C@@H]3CCCN3C(=O)c3nc(Cl)cc4c(F)cccc34)cc2)cc1)[C@@H]1CCCN1C(=O)c1nc(Cl)cc2c(F)cccc12,> 10 µM,–
> 10 µM,971 nM,> 10000 nM,COc1cccc2nc(C(=O)N3CCC[C@H]3C(=O)Nc3ccc(/C=C/c4ccc(NC(=O)[C@@H]5CCCN5C(=O)c5ccc6c(OC)cccc6n5)cc4)cc3)ccc12,> 10 µM,–
> 10 µM,62 nM,126 nM,COc1ccc2ccc(C(=O)N3CCC[C@H]3C(=O)Nc3ccc(/C=C/c4ccc(NC(=O)[C@@H]5CCCN5C(=O)c5ccc6ccc(OC)cc6n5)cc4)cc3)nc2c1,> 10 µM,–
> 5 µM,1200 nM,1100 nM,C=Cc1ccccc1C(=O)N1CCC[C@H]1C(=O)Nc1ccc(/C=C/c2ccc(NC(=O)[C@@H]3CCCN3C(=O)c3ccccc3C=C)cc2)cc1,> 10 µM,–
3.1 µM,46 nM,720 nM,CCc1cccnc1C(=O)N1CCC[C@H]1C(=O)Nc1ccc(/C=C/c2ccc(NC(=O)[C@@H]3CCCN3C(=O)c3ncccc3CC)cc2)cc1,> 10 µM,–
> 5 µM,390 nM,4100 nM,CCc1ccnc(C(=O)N2CCC[C@H]2C(=O)Nc2ccc(/C=C/c3ccc(NC(=O)[C@@H]4CCCN4C(=O)c4cc(CC)ccn4)cc3)cc2)c1,> 10 µM,–
> 5 µM,320 nM,3500 nM,C=Cc1cccnc1C(=O)N1CCC[C@H]1C(=O)Nc1ccc(/C=C/c2ccc(NC(=O)[C@@H]3CCCN3C(=O)c3ncccc3C=C)cc2)cc1,> 10 µM,–
> 5 µM,820 nM,2200 nM,O=C(Nc1ccc(/C=C/c2ccc(NC(=O)[C@@H]3CCCN3C(=O)c3ncccc3-c3ccccc3)cc2)cc1)[C@@H]1CCCN1C(=O)c1ncccc1-c1ccccc1,> 10 µM,–

SMILES,EC50 [1],EC50 (Hepatitis C virus [3]),EC50 (Hepatitis C virus [4]),CC50 at 72 h [2],EC50 (Hepatitis C virus [5])
O=C(Nc1ccc(-c2cnc(-c3ccc(NC(=O)[C@@H]4CCCN4C(=O)Cc4ccccc4)cc3)o2)cc1)[C@@H]1CCCN1C(=O)Cc1ccccc1,> 10 µM,–,–,3.3 µM,1510 nM
O=C(Nc1ccc(C#Cc2ccc(NC(=O)[C@@H]3CCCN3C(=O)Cc3ccccc3)cc2)cc1)[C@@H]1CCCN1C(=O)Cc1ccccc1,> 10 µM,–,–,> 10 µM,> 10000 nM
